Source: ChEMBL document CHEMBL4359877, “Identification of benzothiazinones containing an oxime functional moiety as new anti-tuberculosis agents” (Eur J Med Chem, 2019)
Values after ≈ are worked out from the molar mass of the structure shown.

What was measured:
[1] = tested on: Mycobacterium tuberculosis; test: Antimycobacterial activity against Mycobacterium tuberculosis H37Rv ATCC 27294 assessed as reduction in bacterial cell growth incubated for 7 days by microplate alamar blue assay; assay type: functional; conditions: H37Rv ATCC 27294, 168 h
In short: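 MABA: H37Rv or clinical MDR isolates (resistant to INH and RFP, Beijing Chest Hospital patients) grown to late log phase in 7H9 with glycerol, Tween 80 and ADC, washed, filtered and frozen. Two-fold compound dilutions with 2 × 10⁵ CFU per well, 37 °C; Alamar blue plus Tween 80 added on day 7, fluorescence (ex 530/em 590) read after 16–24 h. MIC = lowest concentration giving ≥90% fluorescence reduction versus mean of bacterium-only controls; RIF and INH as positive controls.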

[2] = Cytotoxicity against African green monkey Vero cells assessed as reduction in cell viability; assay type: cell-based; conditions: chlorocebus sabaeus
[3] = tested on: Mycobacterium tuberculosis; test: Antituberculosis activity against Mycobacterium tuberculosis H37Rv infected in BALB/C mouse assessed as colony forming unit in lungs at 25 mg/kg, po administered once daily via gavage for 5 days per week for 3 weeks starting from 10 days post-infection (reference value: 6.44 +/- 0.34); assay type: functional

Row | SMILES | MIC90 [1] | CC50 [2] | Activity [3]
1 | CCON=C1CCC(CN2CCN(c3nc(=O)c4cc(C(F)(F)F)cc([N+](=O)[O-])c4s3)C[C@H]2C)CC1 (stereo not given in full) | < 0.016 µg/mL | > 64 µg/mL | –
2 | CCON=C1CCC(CN2CCN(c3nc(=O)c4cc(C(F)(F)F)cc([N+](=O)[O-])c4s3)CC2C)CC1 (stereo not given) | < 0.016 µg/mL | > 64 µg/mL | –
3 | CO/N=C(/C)CCN1CCC2(CCN(c3nc(=O)c4cc(C(F)(F)F)cc([N+](=O)[O-])c4s3)CC2)C1 | 0.469 µg/mL (≈ 0.913 µM) | – | –
4 | CON=C1CCC(CN2CCN(c3nc(=O)c4cc(C(F)(F)F)cc([N+](=O)[O-])c4s3)C[C@H]2C)CC1 (stereo not given in full) | < 0.016 µg/mL | > 64 µg/mL | –
5 | CO/N=C(\C)CN1CCC2(CCN(c3nc(=O)c4cc(C(F)(F)F)cc([N+](=O)[O-])c4s3)CC2)C1 | 0.085 µg/mL (≈ 0.17 µM) | – | –
6 | CCO/N=C(\C)CN1CCC2(CCN(c3nc(=O)c4cc(C(F)(F)F)cc([N+](=O)[O-])c4s3)CC2)C1 | 0.029 µg/mL (≈ 0.0565 µM) | – | –
7 | C/C(CN1CCN(c2nc(=O)c3cc(C(F)(F)F)cc([N+](=O)[O-])c3s2)CC1)=N\OCc1ccccc1 | < 0.016 µg/mL | > 64 µg/mL | –
8 | CCON=C1CC(CN2CCN(c3nc(=O)c4cc(C(F)(F)F)cc([N+](=O)[O-])c4s3)CC2)C1 (stereo not given) | < 0.016 µg/mL | > 64 µg/mL | –
9 | CCON=C1CCC(CN2CCN(c3nc(=O)c4cc(C(F)(F)F)cc([N+](=O)[O-])c4s3)C[C@@H]2C)CC1 (stereo not given in full) | < 0.016 µg/mL | > 64 µg/mL | –
10 | CCON=C1CC(CN2CCN(c3nc(=O)c4cc(C(F)(F)F)cc([N+](=O)[O-])c4s3)CC2C)C1 (stereo not given) | 0.052 µg/mL (≈ 0.104 µM) | – | –
11 | CCON=C1CCC(CN2C(C)CN(c3nc(=O)c4cc(C(F)(F)F)cc([N+](=O)[O-])c4s3)CC2C)CC1 (stereo not given) | < 0.016 µg/mL | 60.5 µg/mL (≈ 112 µM) | –
12 | CCO/N=C(/C)CCN1CCC2(CCN(c3nc(=O)c4cc(C(F)(F)F)cc([N+](=O)[O-])c4s3)CC2)C1 | 0.241 µg/mL (≈ 0.457 µM) | – | –
13 | CON=C1CCC(CN2CCN(c3nc(=O)c4cc(C(F)(F)F)cc([N+](=O)[O-])c4s3)C[C@@H]2C)CC1 (stereo not given in full) | < 0.016 µg/mL | > 64 µg/mL | –
14 | CON=C1CC(CN2CCN(c3nc(=O)c4cc(C(F)(F)F)cc([N+](=O)[O-])c4s3)CC2)C1 (stereo not given) | 0.023 µg/mL (≈ 0.0488 µM) | – | –
15 | CON=C1CCC(CN2C(C)CN(c3nc(=O)c4cc(C(F)(F)F)cc([N+](=O)[O-])c4s3)CC2C)CC1 (stereo not given) | < 0.016 µg/mL | > 64 µg/mL | –
16 | CON=C1CC(CN2C(C)CN(c3nc(=O)c4cc(C(F)(F)F)cc([N+](=O)[O-])c4s3)CC2C)C1 (stereo not given) | 0.066 µg/mL (≈ 0.132 µM) | – | –

Row | SMILES | MIC90 [1] | CC50 [2] | Activity [3]
17 | CON=C1CC(CN2CCN(c3nc(=O)c4cc(C(F)(F)F)cc([N+](=O)[O-])c4s3)CC2C)C1 (stereo not given) | 0.056 µg/mL (≈ 0.115 µM) | – | –
18 | CO/N=C(\C)CCN1CCN(c2nc(=O)c3cc(C(F)(F)F)cc([N+](=O)[O-])c3s2)CC1 | < 0.016 µg/mL | > 64 µg/mL | –
19 | NNC(=O)c1ccncc1 [ISONIAZID] | 0.031 µg/mL (≈ 0.226 µM) | – | 1.76 log10CFU
20 | CON=C1CCC(CN2CCN(c3nc(=O)c4cc(C(F)(F)F)cc([N+](=O)[O-])c4s3)CC2C)CC1 (stereo not given) | < 0.016 µg/mL | > 64 µg/mL | –
21 | C/C(CCN1CCN(c2nc(=O)c3cc(C(F)(F)F)cc([N+](=O)[O-])c3s2)CC1)=N\OCc1ccccc1 | < 0.016 µg/mL | > 64 µg/mL | –
22 | CCON=C1CCC(CN2CCN(c3nc(=O)c4cc(C(F)(F)F)cc([N+](=O)[O-])c4s3)[C@H](C)C2)CC1 (stereo not given in full) | < 0.016 µg/mL | > 64 µg/mL | –
23 | CCON=C1CC(CN2C(C)CN(c3nc(=O)c4cc(C(F)(F)F)cc([N+](=O)[O-])c4s3)CC2C)C1 (stereo not given) | 0.056 µg/mL (≈ 0.109 µM) | – | –
24 | CON=C1CCC(CN2CC(C)N(c3nc(=O)c4cc(C(F)(F)F)cc([N+](=O)[O-])c4s3)CC2C)CC1 (stereo not given) | 0.031 µg/mL (≈ 0.0588 µM) | – | –
25 | CO[C@H]1/C=C/O[C@@]2(C)Oc3c(C)c(O)c4c(O)c(c(/C=N/N5CCN(C)CC5)c(O)c4c3C2=O)NC(=O)/C(C)=C\C=C\[C@H](C)[C@H](O)[C@@H](C)[C@@H](O)[C@@H](C)[C@H](OC(C)=O)[C@@H]1C [RIFAMPIN] | 0.078 µg/mL (≈ 0.0948 µM) | – | –
26 | CCON=C1CCC(CN2CCN(c3nc(=O)c4cc(C(F)(F)F)cc([N+](=O)[O-])c4s3)[C@@H](C)C2)CC1 (stereo not given in full) | < 0.016 µg/mL | > 64 µg/mL | –
27 | CON=C1CCC(CN2CCN(c3nc(=O)c4cc(C(F)(F)F)cc([N+](=O)[O-])c4s3)[C@H](C)C2)CC1 (stereo not given in full) | 0.023 µg/mL (≈ 0.0448 µM) | – | –
28 | CON=C1CCC(CN2CCN(c3nc(=O)c4cc(C(F)(F)F)cc([N+](=O)[O-])c4s3)[C@@H](C)C2)CC1 (stereo not given in full) | < 0.016 µg/mL | > 64 µg/mL | –
29 | C/C(CCN1CCC2(CCN(c3nc(=O)c4cc(C(F)(F)F)cc([N+](=O)[O-])c4s3)CC2)C1)=N/OCc1ccccc1 | 0.119 µg/mL (≈ 0.202 µM) | – | –
30 | CCO/N=C(\C)CN1CCN(c2nc(=O)c3cc(C(F)(F)F)cc([N+](=O)[O-])c3s2)CC1 | < 0.016 µg/mL | > 64 µg/mL | –
31 | CO/N=C(\C)CN1CCN(c2nc(=O)c3cc(C(F)(F)F)cc([N+](=O)[O-])c3s2)CC1 | 0.037 µg/mL (≈ 0.0831 µM) | – | –
32 | CCO/N=C(\C)CCN1CCN(c2nc(=O)c3cc(C(F)(F)F)cc([N+](=O)[O-])c3s2)CC1 | < 0.016 µg/mL | > 64 µg/mL | –
